Test results reported in ChEMBL document CHEMBL1125185, “Nonpeptide angiotensin II receptor antagonists: the discovery of a series of N-(biphenylylmethyl)imidazoles as potent, orally active antihypertensives” (J Med Chem, 1991).
The source made the active and inactive calls. No cut-off for these calls is given here.

Assays:
Angiotensin II receptor = target: T1, Angiotensin II receptor (Rattus norvegicus, UniProt P29089+P25095+P35351); test: Inhibition of radioligand [3H]angiotensin II binding to angiotensin II receptor of rat adrenal cortical membrane
T1 sequence (P29089 whole entry): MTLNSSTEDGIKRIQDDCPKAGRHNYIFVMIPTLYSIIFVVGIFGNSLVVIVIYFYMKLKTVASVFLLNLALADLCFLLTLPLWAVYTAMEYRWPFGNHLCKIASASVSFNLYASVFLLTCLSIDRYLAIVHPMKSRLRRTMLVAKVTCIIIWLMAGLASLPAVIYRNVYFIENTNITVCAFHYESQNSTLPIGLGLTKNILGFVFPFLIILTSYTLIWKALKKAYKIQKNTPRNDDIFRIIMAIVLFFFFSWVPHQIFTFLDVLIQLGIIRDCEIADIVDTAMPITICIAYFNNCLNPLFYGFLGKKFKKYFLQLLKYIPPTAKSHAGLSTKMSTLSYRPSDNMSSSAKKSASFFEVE
T1 sequence (P25095 whole entry): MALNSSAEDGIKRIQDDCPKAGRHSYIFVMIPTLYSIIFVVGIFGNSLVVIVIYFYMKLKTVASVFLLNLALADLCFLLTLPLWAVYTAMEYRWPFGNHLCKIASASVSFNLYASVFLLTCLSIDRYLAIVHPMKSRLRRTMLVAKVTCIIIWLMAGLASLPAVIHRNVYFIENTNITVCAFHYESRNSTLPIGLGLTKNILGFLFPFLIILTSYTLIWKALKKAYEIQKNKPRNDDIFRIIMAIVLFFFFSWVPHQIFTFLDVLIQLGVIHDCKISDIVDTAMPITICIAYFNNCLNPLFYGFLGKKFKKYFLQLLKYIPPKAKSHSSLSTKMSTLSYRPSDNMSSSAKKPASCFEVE
T1 sequence (P35351 whole entry): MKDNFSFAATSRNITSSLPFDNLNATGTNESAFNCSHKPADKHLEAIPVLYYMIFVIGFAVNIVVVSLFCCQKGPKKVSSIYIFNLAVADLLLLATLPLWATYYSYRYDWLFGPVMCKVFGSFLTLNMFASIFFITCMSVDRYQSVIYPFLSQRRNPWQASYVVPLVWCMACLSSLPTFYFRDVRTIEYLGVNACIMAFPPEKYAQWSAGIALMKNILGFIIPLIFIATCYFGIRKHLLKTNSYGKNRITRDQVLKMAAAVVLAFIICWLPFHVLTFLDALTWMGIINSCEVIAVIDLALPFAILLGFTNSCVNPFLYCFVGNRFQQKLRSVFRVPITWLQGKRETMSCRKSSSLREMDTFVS
Procedure, shortened: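 Rat adrenal cortical microsomes came from male Sprague-Dawley CD rats (300-400 g) and were prepared at 4 °C in sucrose/EDTA/Tris pH 7.4. Samples were filtered and counted, in duplicate. Specific binding was defined with 1 µM unlabeled AII. IC50 was taken from the linear portion of the displacement curve.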

Rattus norvegicus [1] = test: Blood pressure lowering activity in renal hypertensive rats after peroral administration; format: functional
Procedure, shortened: (§1)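 Conscious male Sprague-Dawley CD rats, six days after left renal artery ligation and with jugular and carotid cannulae, were dosed by oral gavage at 1-100 mg/kg (4-6 rats/dose). Mean arterial pressure was monitored for 3 h.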

Rattus norvegicus [2] = test: Blood pressure lowering activity in renal hypertensive rats after intravenous administration; format: functional
Procedure, shortened: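 Male Sprague-Dawley CD rats had the left renal artery ligated under hexobarbital (100 mg/kg ip). Six days later the jugular vein and carotid artery were cannulated under hexobarbital (90 mg/kg ip). Compound was given intravenously to the conscious hypertensive rats while mean arterial pressure was recorded.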

[3] = Ionization constant for the compound; format: physicochemical, Rattus norvegicus
Rattus norvegicus [4] = test: Blood pressure lowering activity in renal hypertensive rats after peroral administration; Inactive indicates fail to cause significant drop in blood pressure even at 100 mg/kg (in vivo); format: functional, organism-based; set-up: dose 100 mg/kg; procedure, shortened: as §1

SMILES	IC50 (Angiotensin II receptor) [nM]	Activity (Rattus norvegicus [1]) [mg/kg]	Activity (Rattus norvegicus [2]) [mg/kg]	pKa [3]	Activity (Rattus norvegicus [4])
CCCCc1nc(Cl)c(C=O)n1Cc1ccc(-c2cccc(-c3nn[nH]n3)c2)cc1	> 1000	30	>10	–	–
CCCc1nc(Cl)c(CO)n1Cc1ccc(-c2ccccc2C(=O)O)cc1	160	30	3	–	–
CCCCc1nc(I)c(CO)n1Cc1ccc(-c2ccccc2-c2nn[nH]n2)cc1	–	10	1	–	–
CCCCc1nc(Cl)c(COC(C)=O)n1Cc1ccc(-c2ccccc2C(=O)O)cc1	–	100	10	–	–
CCCCc1nc(Cl)c(COC)n1Cc1ccc(-c2ccccc2C(=O)O)cc1	–	100	10	5	–
CCCCc1nc(Cl)c(COC)n1Cc1ccc(-c2ccccc2Cc2nnn[nH]2)cc1	300	100	10	–	–
CCCCc1nc(Cl)c(CO)n1Cc1ccc(-c2ccccc2C(N)=O)cc1	35000	–	–	–	–
CCCCc1nc(Cl)c(C(N)=O)n1Cc1ccc(-c2ccccc2C(=O)O)cc1	150	100	10	–	–
CCc1nc(Cl)c(CO)n1Cc1ccc(-c2ccccc2C(=O)O)cc1	1700	100	10	–	–
CCCCc1nc(Cl)c(CO)n1Cc1ccc(-c2c(OC)cccc2C(=O)O)cc1	3000	100	10	–	–
CCCCCCc1nc(Cl)c(CO)n1Cc1ccc(-c2ccccc2C(=O)O)cc1	–	–	10	–	inactive
CCCCc1nc(Cl)c(/C=N/NC2=NCCN2)n1Cc1ccc(-c2ccccc2-c2nn[nH]n2)cc1	290	30	3	–	–
CCCCc1nc(Cl)c(CO)n1Cc1ccc(-c2cccc(C(=O)O)c2)cc1	–	100	45	–	–
CCCCc1nc(Cl)c(CN)n1Cc1ccc(-c2ccccc2C(=O)O)cc1	3200	–	–	–	–
CCCCc1nc(Cl)c(COC)n1Cc1ccc(-c2ccccc2C(=O)Nc2nn[nH]n2)cc1	–	–	10	–	–
CCCCc1nc(Cl)c(COC)n1Cc1ccc(-c2ccccc2NS(=O)(=O)C(F)(F)F)cc1	–	100	10	4.5	–
CCCCc1nc(Cl)c(CO)n1Cc1ccc(-c2ccccc2-c2[nH]nnc2C(=O)OC)cc1	260	>10	>1	7	–
C=CCOC(=O)NCc1c(Cl)nc(CCCC)n1Cc1ccc(-c2ccccc2C(=O)O)cc1	390	100	10	–	–
CCCCc1nc(Cl)c(CO)n1Cc1ccc(-c2ccc(C(=O)O)cc2)cc1	–	–	>10	–	inactive
CCCCCc1nc(Cl)c(CO)n1Cc1ccc(-c2ccccc2C(=O)O)cc1	980	30	3	–	–

SMILES	IC50 (Angiotensin II receptor) [nM]	Activity (Rattus norvegicus [1]) [mg/kg]	Activity (Rattus norvegicus [2]) [mg/kg]	pKa [3]	Activity (Rattus norvegicus [4])
CCCCc1nc(Cl)c(CNC(=O)OC)n1Cc1ccc(-c2ccccc2-c2nn[nH]n2)cc1	60	>10	1	–	–
CCCCc1nc(Cl)c(CNC(=O)OC23C[C@H]4C[C@@H](C2)C[C@@H](C3)C4)n1Cc1ccc(-c2ccccc2C(=O)O)cc1	600	30	3	–	–
CCCCc1nc(Cl)c(C(=O)OC)n1Cc1ccc(-c2ccccc2C(=O)O)cc1	340	100	10	–	–
CCCCc1nc(Cl)c(CO)n1Cc1ccc(-c2ccccc2NS(=O)(=O)C(F)(F)F)cc1	–	100	10	4.5	–
CCCCc1nc(Br)c(CO)n1Cc1ccc(-c2ccccc2C(=O)O)cc1	90	30	3	–	–
CCCCc1nc(I)c(CO)n1Cc1ccc(-c2ccccc2C(=O)O)cc1	61	100	10	–	–
CCCCc1nc(C(F)(F)F)c(CO)n1Cc1ccc(-c2ccccc2C(=O)O)cc1	62	30	3	–	–
CCCCc1nc(Cl)c(C(=O)N(C)C)n1Cc1ccc(-c2ccccc2C(=O)O)cc1	1300	10	10	–	–
CCCCc1nc(Cl)c(C(O)c2ccccc2)n1Cc1ccc(-c2ccccc2-c2nn[nH]n2)cc1 (stereo not given)	410	>30	3	–	–
CCCCc1nc(Cl)c(CO)n1Cc1ccc(-c2cccc(C)c2C(=O)O)cc1	1900	10	3	–	–
CCCCc1nc(Br)c(CO)n1Cc1ccc(-c2ccccc2-c2nn[nH]n2)cc1	–	3	0.3	–	–
CCCCc1nc(Cl)c(/C=N/NS(=O)(=O)c2ccccc2)n1Cc1ccc(-c2ccccc2-c2nn[nH]n2)cc1	660	30	3	–	–
CCCCc1nc(Cl)c(CNC(=O)OC)n1Cc1ccc(-c2ccccc2C(=O)O)cc1	250	30	3	–	–
CCCCc1nc(Cl)c(CO)n1Cc1ccc(-c2ccccc2-c2[nH]nnc2C#N)cc1	280	>10	>1	–	–
CCCCc1nc(Cl)c(CO)n1Cc1ccc(-c2ccccc2-c2n[nH]c(C(F)(F)F)n2)cc1	370	10	1	–	–
CCCCc1nc(Cl)c(COC)n1Cc1ccc(-c2ccccc2-c2nn[nH]n2)cc1	–	3	1	6	–
CCCCc1nc(Cl)c(CNC(=O)OCC)n1Cc1ccc(-c2ccccc2C(=O)O)cc1	200	100	10	–	–
O=C(O)c1ccccc1-c1ccc(Cn2c(-c3ccccc3)nc(Cl)c2CO)cc1	–	100	10	–	–
CCCCc1nc(Cl)c(C=O)n1Cc1ccc(-c2ccccc2-c2nn[nH]n2)cc1	20	3	0.3	–	–
